One data set deals with Influenza B. Put plainly: Anti-influenza virus activity, influenza B in MDCK cells. Format: cell-based, influenza B virus B/Hong Kong/5/72. The note with it: Influenza B virus, MDCK.
For a further data set, the system named is Feline herpes virus. Put plainly: Antiviral CPE assay, feline herpes virus in CRFK cells. Format: cell-based. The note with it: CRFK, read-out: EC50 Feline herpes virus.
The next data set deals with Para-influenza-3 virus. Put plainly: organism not typed. Format: cell-based, parainfluenza-3 virus. The settings on record: Vero, read-out: Antiviral activity EC50 Para-influenza-3 virus.
Data set [1] relates to Herpes simplex virus-2 (G). Put plainly: microbe, parasite or virus in culture. It is filed as cell-based, herpes simplex virus type 2. The note with it: Human alphaherpesvirus 2, HEL, read-out: EC50 Herpes simplex virus-2 (G).
The subject of a further data set is Sindbis virus. Put plainly: microbe, parasite or virus in culture. It is filed as cell-based. The note with it: Sindbis virus, Vero, read-out: Antiviral activity EC50 Sindbis virus.
In the next data set the test system is HeLa cell cultures. The data set is described as follows: Cytotoxicity. It is filed as cell-based. The gist of the method:
(§1)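 Cell cultures incubated with varying concentrations of test compound, then examined by microscopy. MCC is the lowest concentration that causes a microscopically detectable alteration of normal cell morphology. HEL, Vero and HeLa lines were monitored regularly for mycoplasma and found free of it.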

Data set [2] has as its system Herpes simplex virus-1 (KOS). The data set is described as follows: microbe, parasite or virus in culture. It is filed as cell-based, herpes simplex virus type 1. The note with it: Human alphaherpesvirus 1, HEL, read-out: EC50 Herpes simplex virus-1 (KOS).
The test system of another data set is MDCK cells. The settings on record: microscopically detectable alteration of normal cell morphology.
Data set [3] concerns Human embryonic lung cell cultures. Put plainly: Cytotoxicity. It is filed as cell-based. The gist of the method:
as §1

For data set [4], the system named is Coxsackie virus B4. Put plainly: microbe, parasite or virus in culture. Format: cell-based. The settings on record: Enterovirus B, B4, Vero, read-out: Antiviral activity EC50 Coxsackie virus B4.
The subject of data set [5] is Coxsackie virus B4. The data set is described as follows: microbe, parasite or virus in culture. Format: cell-based. The settings on record: Enterovirus B, B4, HeLa, read-out: Antiviral activity EC50 Coxsackie virus B4.
Data set [6] deals with Herpes simplex virus-1TK-KOS ACV^r. The data set is described as follows: microbe, parasite or virus in culture. The settings on record: Human alphaherpesvirus 1, HEL, read-out: EC50 Herpes simplex virus-1TK-KOS ACV^r. Format: cell-based, herpes simplex virus type 1.
In another data set the test system is Vaccinia virus. The data set is described as follows: microbe, parasite or virus in culture. Format: cell-based. The note with it: Orthopoxvirus vaccinia, HEL, read-out: EC50 Vaccinia virus.
The nature of a further data set: in vitro. The settings on record: dog.
Another data set has as its system Vero cell cultures. Put plainly: Cytotoxicity. It is filed as cell-based. The gist of the method: as §1
Data set [7] deals with Crandell-Rees feline kidney cells. Put plainly: Cytotoxicity. Format: cell-based.
For data set [8], the system named is Vesicular stomatitis virus. The data set is described as follows: microbe, parasite or virus in culture. Format: cell-based. The settings on record: Vesicular stomatitis virus, HEL, read-out: EC50 Vesicular stomatitis virus.
The test system of another data set is Punta Toro virus. The data set is described as follows: microbe, parasite or virus in culture. It is filed as cell-based. The note with it: Punta Toro virus, Vero, read-out: Antiviral activity EC50 Punta Toro virus.
Data set [9] has as its system Cytomegalovirus Davis strain. Put plainly: microbe, parasite or virus in culture. The settings on record: Human betaherpesvirus 5, HEL, read-out: EC50 Cytomegalovirus Davis strain. Format: cell-based.
For a further data set, the system named is Reovirus-1. The data set is described as follows: organism not typed. It is filed as cell-based. The settings on record: Vero, read-out: Antiviral activity EC50 Reovirus-1.
Data set [10] deals with mouse-skin papillomas induced by DMBA and TPA. The data set is described as follows: Two-stage mouse-skin carcinogenesis test. It is filed as in vivo. The settings on record: 85 nmol topical. The gist of the method:
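Specific pathogen-free female ICR mice, 6 weeks old, about 30 g, 15 per group, kept at 24 ± 2 °C. Shaved backs were initiated with DMBA (100 μg, 390 nmol) in 0.1 ml acetone. One week later, TPA (1 μg, 1.7 nmol) in acetone was applied twice weekly. Test compound (85 nmol) in 0.1 ml acetone was applied topically 1 h before each TPA. Papillomas were scored weekly for 20 weeks as % mice bearing papillomas and mean papillomas per mouse.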

The mark [11] stands for this setting: read-out: Antiviral EC50 Influenza B MTS.
Where [12] appears, read: read-out: Antiviral EC50 Influenza B Visual CPE score.

Read-outs that look alike come from different tables or passages of the source.

12 molecules from publication PMC7080202 (Medicinal Chemistry Research, 2013) can be followed below.

The term EC50 denotes the concentration giving half of the maximal effect. As to `O=C1/C(=N\NC(=S)NN=Cc2ccccc2)c2ccccc2N1Cc1ccccc1` [4g, 3-{[(3Z)-1-benzyl-2-oxo-2,3-dihydro-1H-indol-3-ylidene]amino}-1-[(phenylmethylidene)amino]thiourea], the EC50 (in the data set on Influenza B (setting [11]); with Influenza B (setting [12]); in the data set with Feline herpes virus; in the data set with Para-influenza-3 virus; in data set [1]; in the data set with Sindbis virus) was over 100 µM throughout. The EC50 was over 100 µM in [2]; over 100 µM in the data set on Coxsackie virus B4 [4]; over 20 µM in the data set with Coxsackie virus B4 [5]; over 100 µM in data set [6]; over 100 µM with Vaccinia virus; over 100 µM in data set [8]. In addition, the EC50 (in the data set on Punta Toro virus; in data set [9]; in the data set with Reovirus-1) was over 100 µM throughout. Besides, the Minimum cytotoxic concentration in the data set with HeLa cell cultures was 100 µM; in data set [3], at least 100 µM; with Vero cell cultures, over 100 µM; in [7] it was at least 100 µM. For the same molecule, the “Cytotoxicity Minimum cytotoxic concentration” value with MDCK cells is given as over 100. Besides, the CC50 in the data set “in vitro” is over 100 µM.

As for `O=C(N/N=C1\C(=O)Nc2ccccc21)N/N=C1\C(=O)Nc2ccccc21` [6a, 1,3-Bis({[(3Z)-2-oxo-2,3-dihydro-1H-indol-3-ylidene]amino})urea], the EC50 (in the data set with Influenza B (setting [11]); in the data set on Influenza B (setting [12]); in the data set on Feline herpes virus; in data set [1]; in [2]; with Coxsackie virus B4 [5]) was over 100 µM each time. For the same molecule, the EC50 (in data set [6]; in the data set with Vaccinia virus; in [8]; in data set [9]) was over 100 µM throughout. Further, the Minimum cytotoxic concentration in the data set on HeLa cell cultures was over 100 µM; in data set [3], at least 100 µM; with Vero cell cultures, 100 µM; in data set [7] it was over 100 µM. The “Cytotoxicity Minimum cytotoxic concentration” value with MDCK cells was over 100. The molecule also came in with a CC50 in “in vitro” of over 100 µM.

As for `O=C(N/N=C1\C(=O)Nc2ccc(Cl)cc21)N/N=C1\C(=O)Nc2ccc(Cl)cc21` [6b, 1,3-Bis({[(3Z)-5-chloro-2-oxo-2,3-dihydro-1H-indol-3-ylidene]amino})urea], the EC50 with Influenza B (setting [11]) is over 100 µM; in the data set on Influenza B (setting [12]) it was over 100 µM; in the data set with Feline herpes virus, 19.7 µM; in the data set with Para-influenza-3 virus, over 20 µM; in data set [1], over 100 µM; in the data set on Sindbis virus it was over 20 µM. Further, the EC50 in [2] was over 100 µM; with Coxsackie virus B4 [4], over 20 µM; with Coxsackie virus B4 [5], over 100 µM; in data set [6], over 100 µM; with Vaccinia virus, over 100 µM; in data set [8], over 100 µM. Further, the EC50 (in the data set with Punta Toro virus; in data set [9]; in the data set with Reovirus-1) was over 20 µM in each case. In addition, the “chemoprevention / anti-tumor promoting activity (in words)” value in data set [10] is on record as “moderate protection”. The papillomas/mouse in [10] (10 weeks of promotion) turned out to be 1.2 papillomas/mouse; in [10] (15 weeks of promotion), 3.9 papillomas/mouse; in data set [10] (week 20), 6.1 papillomas/mouse. Besides, in [10] (after week 17), the “percentage of papillomas (mice with papillomas)” value is 100%. In addition, the Minimum cytotoxic concentration with HeLa cell cultures is over 100 µM; in [3], 100 µM; in the data set with Vero cell cultures, 100 µM; in data set [7], over 100 µM. For the same molecule, in the data set with MDCK cells, the “Cytotoxicity Minimum cytotoxic concentration” value was over 100. The CC50 in the data set “in vitro” was over 100 µM.

For the molecule `Nc1ncnc2c1ncn2C[C@H](O)CO` [(S)-DHPA, reference compound], the EC50 in the data set on Para-influenza-3 virus, in the data set on Sindbis virus, in the data set on Coxsackie virus B4 [4], with Coxsackie virus B4 [5], with Punta Toro virus and in the data set on Reovirus-1 was over 250 µM in each case. Besides, the Minimum cytotoxic concentration with HeLa cell cultures and in the data set on Vero cell cultures was over 250 µM throughout.

As to `Nc1nc2c(ncn2COCCO)c(=O)[nH]1` [Acyclovir, reference compound], the EC50 in [1] was 0.2 µM; in data set [2] it was 0.4 µM; in [6], 22 µM; with Vaccinia virus it was over 250 µM; in [8], over 250 µM.

Turning to `NC12CC3CC(CC(C3)C1)C2` [Amantadine, reference compound], the EC50 in the data set with Influenza B (setting [11]) and in the data set on Influenza B (setting [12]) was over 200 µM throughout. Moreover, the “Cytotoxicity Minimum cytotoxic concentration” value in the data set on MDCK cells is reported as over 200. In addition, the CC50 in the data set “in vitro” is over 200 µM.

Consider `O=c1[nH]c(=O)n([C@H]2C[C@H](O)[C@@H](CO)O2)cc1/C=C/Br` [Brivudin, reference compound], for which the EC50 in data set [1] was 112 µM; in data set [2], 0.04 µM; in [6] it was 50 µM; in the data set with Vaccinia virus it was 4 µM; in [8], over 250 µM. This molecule displayed a Minimum cytotoxic concentration in data set [3] of over 300 µM.

For `Nc1ccn(C[C@@H](CO)OCP(=O)(O)O)c(=O)n1` [Cidofovir, reference compound], the EC50 in [1] was 1 µM; in [2], 2 µM; in [6], 0.9 µM; in the data set on Vaccinia virus, 22 µM; in data set [8], over 250 µM; in [9] it was 0.78 ± 0.49 µM. In [3], this molecule gave a Minimum cytotoxic concentration of over 300 µM.

In the case of `Nc1nc(O)c2ncn(COC(CO)CO)c2n1` [Ganciclovir, reference compound], the EC50 in the data set with Feline herpes virus is 1.4 µM; in data set [1], 0.01 µM; in data set [2] it was 0.02 µM; in [6] it was 4 µM; in the data set with Vaccinia virus, over 100 µM; in [8], over 100 µM. Also, in data set [9], the EC50 stood at 5.5 ± 2.36 µM. Also, the Minimum cytotoxic concentration in data set [3] is over 350 µM; in data set [7], over 100 µM.

Consider `CCC(CC)O[C@@H]1C=C(C(=O)O)C[C@H](N)[C@H]1NC(C)=O` [Oseltamivir carboxylate, reference compound], for which the EC50 in the data set with Influenza B (setting [11]) turned out to be 2.5 ± 0.7 µM; with Influenza B (setting [12]) it was 6.7 ± 5.3 µM. For the same molecule, in the data set on MDCK cells, the “Cytotoxicity Minimum cytotoxic concentration” value was over 100. For the same molecule, in “in vitro”, the CC50 was over 100 µM.

For `NC(=O)c1ncn([C@@H]2O[C@H](CO)[C@@H](O)[C@H]2O)n1` [Ribavirin, reference compound], the EC50 is 2.45 ± 0.25 µM with Influenza B (setting [11]); 2.4 ± 1.6 µM in the data set with Influenza B (setting [12]); over 250 µM with Sindbis virus; 250 µM in the data set with Coxsackie virus B4 [4]; 112 µM in the data set on Coxsackie virus B4 [5]. Further, the Minimum cytotoxic concentration in the data set on HeLa cell cultures and in the data set with Vero cell cultures was over 250 µM in each case. Besides, in the data set with MDCK cells, the “Cytotoxicity Minimum cytotoxic concentration” value was over 100.

For the molecule `CC(N)C12CC3CC(CC(C3)C1)C2` (stereo not shown) [Rimantadine, reference compound], the EC50 in the data set on Influenza B (setting [11]) and with Influenza B (setting [12]) was over 200 µM in each case. Besides, the “Cytotoxicity Minimum cytotoxic concentration” value in the data set on MDCK cells was over 200. The molecule also came in with a CC50 in the data set “in vitro” of over 200 µM.
